# ChEMBL document CHEMBL2331392, “Antiviral phenolic compounds from Arundina gramnifolia” (J Nat Prod, 2013)
# What was measured:
# Tobacco mosaic virus [1] = assay: Antiviral activity against TMV strain U1 infected in Nicotiana glutinosa leaves assessed as decrease in number of local leaf lesions at 20 uM incubated with virus for 30 mins prior to inoculation on leaves measured 3 to 4 days post-viral infection by half-leaf method; format: functional
# Method in brief: (§1)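 Half-leaf assay on N. glutinosa. TMV U1 was multiplied in N. tabacum cv. K326, purified, and set to 20 mg/mL by UV absorbance at 260 nm. Compounds were dissolved in DMSO and diluted with water. Virus and compound were mixed for 30 min and applied to the left leaf half; the right half got virus plus matched DMSO. Ningnanmycin served as positive control. Three leaf blades per compound. Inhibition % = (C−T)/C×100 from mean local lesion counts.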
# [2] = Cytotoxicity against human C8166 cells assessed as inhibition of cell viability after 3 days by MTT assay; format: cell-based
# Method in brief: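 C8166 cells tested with the MTT method. Cytotoxicity reported as CC50. Azidothymidine ran alongside as positive control.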
# [3] = Therapeutic index, ratio of CC50 for human C8166 cells to EC50 for HIV-1 3B infected in human C8166 cells; format: cell-based; conditions: C8166 cells (CC50) and HIV-1 3B infected C8166 cells (EC50)
# Method in brief: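 CC50 came from MTT cytotoxicity on C8166 cells. EC50 came from inhibition of HIV-1 cytopathic effect in C8166 cells. Azidothymidine was the positive control. The index is CC50 divided by EC50.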
# [4] = system: Human immunodeficiency virus 1; assay: Antiviral activity against HIV-1 3B infected in human C8166 cells assessed as inhibition of syncytia formation after 3 days; format: functional, organism-based; conditions: Human immunodeficiency virus 1, 3B, C8166, 72 h
# Tobacco mosaic virus [5] = assay: Antiviral activity against TMV strain U1 infected in compound-pretreated Nicotiana glutinosa leaves assessed as inhibition of viral infection at 20 uM incubated with leaf for 6 hrs prior to viral inoculation; format: functional
# Method in brief: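 Protection assay with TMV U1 on tobacco leaves. Leaves were pretreated with compound at 20 μM for 6 h before virus inoculation. Compounds were dissolved in DMSO and diluted with water; a DMSO solution served as negative control and ningnanmycin as positive control. Inhibition rates are mean ± SD, n = 3.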
# Tobacco mosaic virus [6] = assay: Antiviral activity against TMV strain U1 infected in Nicotiana glutinosa leaves assessed as decrease in number of local leaf lesions incubated with virus for 30 mins prior to inoculation on leaves measured 3 to 4 days post-viral infection by half-leaf method; format: functional, organism-based; method in brief: as §1
SMILES,inhibition at 20 µM (Tobacco mosaic virus [1]),CC50 at 72 h [2],selectivity ratio [3],EC50 [4],inhibition at 20 µM (Tobacco mosaic virus [5]),IC50 (Tobacco mosaic virus [6])
C=C(C)[C@H](O)COc1cc(OC)c2c(c1)C(=O)c1cc(O)cc(O)c1-2 [GRAMNIPHENOL E],7.16%,> 200 µg/mL,> 127,1.58 µg/mL,,
COc1ccc(/C=C/Cc2ccc(O)c(OC)c2OC)cc1O [CANDENATENIN A],21.2%,145 µg/mL,44.3,3.28 µg/mL,24%,70.6 µM
C=C(C)[C@H](O)COc1cc(OC)c2c(c1)C(=O)c1c(O)ccc(O)c1-2 [GRAMNIPHENOL D],13.3%,> 200 µg/mL,> 137,1.46 µg/mL,11.4%,129 µM
COc1ccc2c(c1)C=C[C@@H](c1ccc(O)c(C(=O)CCO)c1OC)O2 [GRAMNIPHENOL C],48.2%,145 µg/mL,44.3,3.28 µg/mL,56.3%,20.8 µM
Oc1cc(O)cc(-c2cc3ccc(O)cc3o2)c1 [MORACIN M],13.2%,57.4 µg/mL,12.5,4.59 µg/mL,10.2%,128 µM
CNCC(=O)N[C@@H](CO)C(=O)N[C@H]1[C@H](O)[C@@H](O)[C@H](n2ccc(N)nc2=O)O[C@@H]1C(N)=O [NINGNANMYCIN],31.8%,,,,30%,42.2 µM
COc1ccc(-c2cc3cc4c(cc3o2)OC(C)(C)C=C4)cc1 [GRAMNIPHENOL G],32.1%,88.7 µg/mL,13.9,6.38 µg/mL,36.1%,57.7 µM
CC1(C)C=Cc2cc3cc(-c4ccc(O)cc4)oc3cc2O1 [GRAMNIPHENOL F],35.8%,102 µg/mL,19.6,5.22 µg/mL,33.8%,40.8 µM
C/C=C/c1cc(OC)c(OC)cc1C(=O)c1cc(OC)c(OC)c(OC)c1 [GRAMNIPHENOL B],,134 µg/mL,106,1.27 µg/mL,,
Cc1cn([C@H]2C[C@H](N=[N+]=[N-])[C@@H](CO)O2)c(=O)[nH]c1=O [ZIDOVUDINE],,> 200 µg/mL,> 5880,,,
COc1cc(O)cc2c1-c1c(O)ccc(O)c1C2=O,17.4%,105 µg/mL,19.3,5.47 µg/mL,16.7%,98.3 µM
COc1cc(O)cc2c1-c1c(O)cc(O)cc1C2=O,7.9%,86.7 µg/mL,31.8,2.73 µg/mL,,
